Measured values from publication PMC4084610 (Advances in pharmacology (San Diego, Calif.), 2014).
“Also recorded” adds a separate entry of the source. Read-outs that look alike come from different tables or passages of the source.

Legend:
rats = conditions: cited from earlier work
VMAT2 [1] = target: T1, VMAT2 (Rattus norvegicus, UniProt Q01827); assay type: biochemical
VMAT2 [2] = target: T1, VMAT2; assay type: binding; conditions: whole rat brain vesicles, mean±SEM; for Ki: read-out: [3H]DTBZ binding Ki, 5 nM [3H]DTBZ
VMAT2 [3] = target: T1, VMAT2; experiment: Kinetic analysis of inhibition of [3H]DA uptake at VMAT2; assay type: biochemical; conditions: for Vmax of [3H]DA uptake at VMAT2: analog at its Ki concentration, control 29.9±4.30; for Mechanism of VMAT2 inhibition: kinetic analysis of [3H]DA uptake
In short: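 Rat synaptic vesicle suspension was added to assay buffer containing inhibitor or buffer (control), plus [3H]DA across 0.001–5.0 μM. Incubation ran 8 min and was stopped by filtration, then filter-retained radioactivity was counted. Nonspecific uptake was defined with Ro4-1284 (10 μM).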

[4] = tested on: METH-evoked DA release from striatal slices; experiment: Inhibition of METH-evoked DA release from superfused striatal slices; assay type: cell-based, rat; conditions: for Imax for inhibition of METH-evoked DA release / IC50: METH 5 μM, total DA overflow, striatal slices; for Effect of analog alone on fractional DA release: analog alone in superfusion buffer, 0.3–30 μM; for IC50: read-out: IC50 for inhibition of METH-evoked DA release
In short: (§1)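 Rat coronal striatal slices are preincubated 60 min at 34 °C in Krebs buffer, then superfused at 1 ml/min for 60 min. Two 5-min basal samples are collected into 0.1 M perchloric acid. Test compound (one concentration per slice, 0.3–30 μM) runs 30 min, then with 5 μM METH for 15 min, then alone for 20 min. Buffer-control and METH-control slices are included. Superfusate is ascorbate-oxidase treated and analysed by HPLC-electrochemical detection.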

DAT [5] = target: T2, DAT (Rattus norvegicus, UniProt P23977); experiment: Inhibition of [3H]DA uptake at DAT in synaptosomal preparations; assay type: biochemical; conditions: read-out: DAT Ki value ([3H]DA uptake); synaptosomes
In short: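 Synaptosomes are preincubated with test compound (1 nM–100 μM) for 5 min at 34 °C, then placed on ice. [3H]DA is added from a 0.1 μM solution, followed by a further 10 min at 34 °C. Nonspecific uptake is defined with 10 μM nomifensine.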

[6] = tested on: fractional DOPAC release from rat striatal slice preparations; experiment: Fractional DOPAC release from superfused striatal slices; assay type: cell-based; conditions: 30 min superfusion before METH, 0.3–30 μM
In short: as §1

Water solubility = assay type: physicochemical
METH addicts = conditions: ref NCT00439504; cited from earlier work
SERT = conditions: ref Miller et al., 2004; cited from earlier work
DAT [7] = target: T2, DAT; conditions: ref Miller et al., 2004; cited from earlier work
[8] = tested on: METH-evoked DA release from striatal slices; conditions: ref Horton, Siripurapu, Norrholm, et al., 2011; cited from earlier work
[9] = rat striatal vesicles, mean±SEM
[10] = read-out: VMAT2 [3H]DA uptake Ki, rat striatal vesicles, 0.1 μM [3H]DA, mean±SEM

T1 sequence (Q01827 whole entry): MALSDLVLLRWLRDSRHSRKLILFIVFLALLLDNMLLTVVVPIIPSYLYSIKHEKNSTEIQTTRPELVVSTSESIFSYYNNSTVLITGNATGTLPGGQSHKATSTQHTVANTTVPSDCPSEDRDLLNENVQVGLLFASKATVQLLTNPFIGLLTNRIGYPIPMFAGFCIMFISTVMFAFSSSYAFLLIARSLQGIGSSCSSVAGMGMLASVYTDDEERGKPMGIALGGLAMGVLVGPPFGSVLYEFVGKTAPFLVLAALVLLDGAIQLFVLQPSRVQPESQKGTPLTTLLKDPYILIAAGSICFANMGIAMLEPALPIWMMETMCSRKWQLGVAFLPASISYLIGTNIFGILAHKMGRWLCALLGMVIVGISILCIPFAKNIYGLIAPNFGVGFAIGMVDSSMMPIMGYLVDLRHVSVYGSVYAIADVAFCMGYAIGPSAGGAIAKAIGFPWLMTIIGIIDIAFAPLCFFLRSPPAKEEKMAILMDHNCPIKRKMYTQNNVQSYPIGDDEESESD
T2 sequence (P23977 whole entry): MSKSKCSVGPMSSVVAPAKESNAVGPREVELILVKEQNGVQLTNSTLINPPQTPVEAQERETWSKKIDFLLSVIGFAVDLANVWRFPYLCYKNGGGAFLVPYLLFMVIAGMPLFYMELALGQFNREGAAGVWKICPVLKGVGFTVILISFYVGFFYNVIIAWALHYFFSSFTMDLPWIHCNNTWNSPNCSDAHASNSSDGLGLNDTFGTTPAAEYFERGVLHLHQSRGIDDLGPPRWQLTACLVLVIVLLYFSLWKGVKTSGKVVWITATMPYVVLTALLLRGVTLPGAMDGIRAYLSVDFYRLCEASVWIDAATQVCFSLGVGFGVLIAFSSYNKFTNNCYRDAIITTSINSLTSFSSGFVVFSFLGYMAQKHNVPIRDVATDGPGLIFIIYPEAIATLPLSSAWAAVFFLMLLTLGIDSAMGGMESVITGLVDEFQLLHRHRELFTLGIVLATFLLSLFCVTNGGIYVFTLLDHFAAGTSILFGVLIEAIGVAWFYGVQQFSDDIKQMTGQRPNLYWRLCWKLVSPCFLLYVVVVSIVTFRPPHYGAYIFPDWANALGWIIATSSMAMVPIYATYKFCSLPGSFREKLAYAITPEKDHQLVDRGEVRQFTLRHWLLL

COc1ccc(CC[C@H]2CCC[C@@H](CCc3ccc(OC)cc3)N2C[C@@H](O)CO)cc1 (relative stereo) [GZ-793A, (R)-3-[2,6-cis-di(4-methoxyphenethyl)piperidin-1-yl]propane-1,2-diol]
Effect on cue- and METH-induced reinstatement of METH-seeking (rats; rats, 15 mg/kg, ref Alvers et al., 2012): decrease reinstatement

Cl.c1ccc(CC[C@@H]2CC[C@H](CCc3ccccc3)N2)cc1 [AV-1-228, cis-2,5-di-(2-phenethyl)-pyrrolidine hydrochloride]
VMAT2 [3H]DA uptake Imax (VMAT2 [1]; [9]): 100% | Ki (VMAT2 [1]; [10]): 28 ± 1 nM | Ki (VMAT2 [2]): 2660 ± 370 nM | [3H]DTBZ binding Imax (VMAT2 [2]): 100%

c1ccc(C[C@H]2CC[C@@H](Cc3ccccc3)N2)cc1 [AV-2-192, cis-2,5-di(2-benzyl)-pyrrolidine]
Vmax of [3H]DA uptake at VMAT2 (VMAT2 [3]): 29.6 ± 7.28 pmol/min/mg | Mechanism of VMAT2 inhibition (VMAT2 [3]): competitively inhibit; also recorded: Competitive | Imax for inhibition of METH-evoked DA release [4]: 55% | Effect of analog alone on fractional DA release [4]: did not alter fractional DA release | IC50 [4]: 5200 nM | VMAT2 [3H]DA uptake Imax (VMAT2 [1]; [9]): 100% | Ki (VMAT2 [1]; read-out: Ki at the DA uptake site on VMAT2): < 10 nM | Ki (VMAT2 [1]; [10]): 9.3 ± 0.75 nM | Ki (DAT [5]): 2630 nM | Ki (VMAT2 [2]): 1640 ± 120 nM | [3H]DTBZ binding Imax (VMAT2 [2]): 100% | Lowest concentration to increase extracellular DOPAC [6]: 3 µM

CN1[C@@H](Cc2ccccc2)CC[C@H]1Cc1ccccc1 [AV-2-197, 1-methyl-cis-2,5-di(2-benzyl)-pyrrolidine]
Vmax of [3H]DA uptake at VMAT2 (VMAT2 [3]): 22.0 ± 4.36 pmol/min/mg | Mechanism of VMAT2 inhibition (VMAT2 [3]): competitively inhibit; also recorded: Competitive | Imax for inhibition of METH-evoked DA release [4]: 63% | Effect of analog alone on fractional DA release [4]: did not alter fractional DA release | IC50 [4]: 4200 nM | Increased affinity for the DA uptake site on VMAT2 compared with AV-1-229A (VMAT2 [1]): 14 orders-of-magnitude | VMAT2 [3H]DA uptake Imax (VMAT2 [1]; [9]): 100% | Ki (VMAT2 [1]; [10]): 19 ± 0.91 nM | Ki (DAT [5]): 5400 nM | Ki (VMAT2 [2]): 2460 ± 420 nM | [3H]DTBZ binding Imax (VMAT2 [2]): 96±1% | Lowest concentration to increase extracellular DOPAC [6]: 10 µM

CN1[C@@H](CCc2ccccc2)CCC[C@H]1CCc1ccccc1 [Lobelane, N-methyl-2,6-bis(cis-phenylethyl)piperidine, reference compound]
Water solubility (in words) (Water solubility): decreased water solubility

CN1[C@@H](CC(=O)c2ccccc2)CCC[C@H]1C[C@H](O)c1ccccc1 [Lobeline, reference compound]
Safety in phase 1b clinical trials (METH addicts): safe | Effect on locomotor activity in response to METH (rats; adult male rats, 3 mg/kg 10 min prior to METH 1 mg/kg, 10 consecutive days, ref Miller, Green, et al. (2000)): significantly reduced locomotor activity

CN1C(/C=C\c2ccccc2)CCCC1/C=C\c1ccccc1 (stereo not drawn) [MTD, N-methyl-2,6-bis(cis-phenylethenyl) piperidine]
Fold lower affinity for SERT compared with lobeline (SERT): 6.5 fold | Water solubility (in words) (Water solubility): limited solubility | Fold higher affinity for DAT compared with lobeline (DAT [7]): 100 fold

CN1C/C(=C\c2ccc(Cl)cc2Cl)C/C(=C/c2ccc(Cl)cc2Cl)C1 [UKMH-106, (3Z,5Z)-3,5-bis(2,4-dichlorobenzylidene)-1-methylpiperidine]
Water solubility (in words) (Water solubility): improved water solubility | Inhibition of METH-evoked DA release (in words) [8]: inhibited
